TRPC6 act – mouse TRPC6 channel activators, primary screen, cell-based, HEK293, membrane potential dye; HEK293-TRPC6 membrane potential dye fluorescence; stronger effect = higher value; B-score at 10 µM; actives 0.13% (n = 310,000); AID 2550, 2010;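 active means B-score of the integrated fluorescence ratio above library mean plus 3 SD, and starting fluorescence ratio within library mean plus 5 SD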;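 further: higher score means more depolarization so channel activation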
TRPC4 agonist – activators of mouse TRPC4 channel, primary screen, Fluo4 calcium, HEK293 TRPC4beta/mu-opioid cells. Short transient receptor potential channel 4 (Mus musculus), Q9QUQ5. Fluo4 calcium fluorescence; stronger effect = higher value. B-score at 10 µM. actives 0.49% (n = 310,000);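 active means B-score above 5 SD of library B-scores, and initial fluorescence ratio not above library mean plus 5 SD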;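 further: positive B-score marks a calcium rise read as TRPC4 activation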
Target sequence (Q9QUQ5 whole entry, looked up): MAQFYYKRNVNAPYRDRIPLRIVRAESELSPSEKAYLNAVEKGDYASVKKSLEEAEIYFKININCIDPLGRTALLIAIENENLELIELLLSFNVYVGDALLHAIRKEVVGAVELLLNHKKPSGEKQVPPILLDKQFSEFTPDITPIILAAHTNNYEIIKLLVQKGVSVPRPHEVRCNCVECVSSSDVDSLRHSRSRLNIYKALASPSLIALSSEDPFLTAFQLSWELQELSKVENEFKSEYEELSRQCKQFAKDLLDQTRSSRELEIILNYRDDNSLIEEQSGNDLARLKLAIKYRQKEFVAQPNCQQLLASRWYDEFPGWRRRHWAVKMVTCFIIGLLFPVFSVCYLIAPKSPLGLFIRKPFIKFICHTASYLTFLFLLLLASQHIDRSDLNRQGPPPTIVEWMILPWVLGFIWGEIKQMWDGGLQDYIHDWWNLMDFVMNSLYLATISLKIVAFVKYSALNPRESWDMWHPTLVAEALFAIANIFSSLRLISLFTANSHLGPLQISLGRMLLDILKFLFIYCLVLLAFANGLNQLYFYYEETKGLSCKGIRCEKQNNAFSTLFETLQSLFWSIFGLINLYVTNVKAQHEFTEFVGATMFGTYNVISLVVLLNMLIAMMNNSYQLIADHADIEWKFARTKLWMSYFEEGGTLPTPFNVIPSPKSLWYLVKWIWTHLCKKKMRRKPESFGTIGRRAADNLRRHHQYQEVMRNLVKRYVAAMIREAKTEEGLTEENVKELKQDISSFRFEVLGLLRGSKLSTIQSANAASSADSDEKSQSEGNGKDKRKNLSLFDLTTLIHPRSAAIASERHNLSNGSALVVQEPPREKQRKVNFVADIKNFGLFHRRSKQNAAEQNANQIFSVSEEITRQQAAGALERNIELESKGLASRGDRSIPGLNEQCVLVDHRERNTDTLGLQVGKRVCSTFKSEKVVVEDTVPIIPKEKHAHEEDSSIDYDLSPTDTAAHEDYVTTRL
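System – HEK293 cells stably co-expressing mouse TRPC4beta and mu-opioid receptor · Signal – Fluo4 calcium-sensitive dye fluorescence, kinetic, 1 Hz baseline · Benchmarks – buffer (low) and maximal DAMGO (high) · Read-out – B score of integrated fluorescence ratio per well · Incubation – dye loading 45 min room temperature, 110 s kinetic read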
TRPC4 block – inhibitors of mouse TRPC4 channel, primary screen, Fluo4 calcium, HEK293 TRPC4beta/mu-opioid cells. DAMGO-evoked Fluo4 calcium flux; stronger effect = lower value. actives 0.39% (n = 300,000). B-score at 10 µM. Short transient receptor potential channel 4 (Mus musculus), Q9QUQ5;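 active means B-score over 3 SD under the library average, no early fluorescence shift, positive overall ratio signal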
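material = TRPC4beta/mu-opioid receptor HEK293 cell line | probe or stimulus = sequential submaximal and maximal DAMGO stimulation | compound dosing = one concentration per compound | measured by = Fluo4 Ca2+ flux fluorescence | evaluation = integrated fluorescence ratio relative to baseline, converted to per-well B score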
TRPC6 inhibitor – mouse TRPC6 channel inhibitors, primary screen, cell-based, HEK293, membrane potential dye; B-score at 10 µM; actives 1.1% (n = 310,000); Short transient receptor potential channel 6 (Mus musculus), Q61143; AID 2553, 2010; ACh-evoked depolarization; stronger effect = lower value;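 active means B-score under library mean minus 3 SD, initial fluorescence not abnormally high, positive integrated signal ratio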;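 further: B-score derived from integrated fluorescence ratio over the kinetic read; more negative B-score means stronger inhibition of depolarization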
TRPC4 potent – positive allosteric modulators of TRPC4, primary screen, cell-based, mouse TRPC4beta, HEK293 mu-opioid, Fluo-4 calcium; Short transient receptor potential channel 4 (Mus musculus), Q9QUQ5; DAMGO EC20, Fluo-4 Ca2+ flux; stronger effect = higher value; B-score at 10 µM; actives 0.42% (n = 310,000); AID 2227, 2009;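 active means B-score of calcium response area above 5 SD of library B-scores, with initial fluorescence ratio within 5 SD of library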;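 further: B-score of integrated fluorescence ratio over time as area under calcium response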
TRPC4 sel inh 2 – second check of whether TRPC6 inhibitors also affect mouse TRPC4 | AID 2776 | actives 42% (n = 920) | inhibition, % at 10 µM | HEK293 TRPC4/MOR, membrane potential dye fluorescence; channel activated by saturating DAMGO dose | shares compounds with TRPC6 inhibitor;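 active means compounds whose fluorescence signal differed from control wells by over 3 SD, either direction, in both duplicate plates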
TRPC4 spec – mouse TRPC4 modulation by TRPC6 hits, confirmation, selectivity assay for TRPC6 inhibitor project, cell-based, HEK293 TRPC4/mu-opioid, membrane potential dye. membrane potential fluorescence. shares compounds with TRPC6 inhibitor. activity change, negative = inhibition, % at 10 µM. actives 61% (n = 920);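 active means rise or fall in signal beyond 3 SD of buffer-only wells in both replicate plates, either sign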;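 further: integrated kinetic ratio of fluorescence range over baseline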
HEK293 MPD ctr 2-1 – nonspecific membrane potential effects, parental HEK293, confirmation, counter-screen for TRPC6 inhibitor project, cell-based, second counter screen; actives 31% (n = 920); signal change vs control, % at 10 µM; parental HEK293 membrane potential dye fluorescence; maximal acetylcholine challenge after compound addition; shares compounds with TRPC6 inhibitor;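 active means membrane potential signal moving either way by over 3 SD of the maximum-effect control, in both duplicate plates, meaning non-specific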
HEK293 MPD ctr-1 – membrane potential modulation in parental HEK293, confirmation, counter-screen for TRPC6 inhibitor project, cell-based; shares compounds with TRPC6 inhibitor; parental HEK293 membrane potential dye fluorescence; membrane potential signal change, % at 10 µM; actives 60% (n = 920); AID 2780, 2010;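 active means membrane potential signal shifting up or down by more than 3 SD of buffer-only wells, on both duplicate plates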
HEK293 MPD ctr-2 – parental HEK293 membrane potential modulation, confirmation, counter-screen for TRPC6 modulator project, cell-based; membrane potential signal change, % at 10 µM; actives 51% (n = 2,400); membrane potential dye fluorescence; AID 488924, 2010; shares compounds with TRPC6 inhibitor;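 active means membrane potential signal moves up or down beyond 5 SD from buffer-only wells, on both duplicate plates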
HEK293 MPD ctr 2-2 – parental HEK293 nonspecific activity of TRPC6 modulators, second screen | shares compounds with TRPC6 inhibitor | membrane potential dye fluorescence; after compound, maximal acetylcholine stimulation | inhibition, % at 10 µM | actives 14% (n = 2,400) | AID 488926;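 active means membrane potential signal drops by more than 5 SD from the mean control signal, in both duplicate plates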;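 further: plate controls were acetylcholine ECmax control wells for no effect and buffer only wells for full effect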
TRPC4/MOR mod – TRPC4 modulation by TRPC6 hit compounds, confirmation, selectivity assay for TRPC6 modulator project, cell-based, HEK293 TRPC4/mu-opioid, membrane potential dye, mouse | shares compounds with TRPC6 inhibitor | membrane potential fluorescence | percent change from control (negative = decrease, positive = increase), % at 10 µM | actives 69% (n = 2,400) | AID 488927, 2010;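 active means membrane potential signal moved up or down beyond 5 SD of buffer control wells, in both duplicate plates, actives on both sides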;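 further: plate controls were assay buffer wells for no effect and DAMGO maximal-effect wells for full effect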
TRPC4 ctr inh 2 – second check of whether TRPC6 modulators also affect mouse TRPC4; shares compounds with TRPC6 inhibitor; HEK293 TRPC4/mu-opioid, membrane potential dye fluorescence; stimulated with maximal-effect DAMGO; inhibition, % at 10 µM; actives 55% (n = 2,400); AID 488928;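 active means drop in membrane potential signal beyond 5 SD of the control wells in both duplicate plates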;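 further: TRPC4 counter screen for TRPC6 hits run under conditions tuned for TRPC6 not TRPC4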
TRPC6 inh conf – mouse TRPC6 channel inhibitors, confirmation, HEK293 cells, membrane potential dye, duplicate | shares compounds with TRPC6 inhibitor | ACh-evoked depolarization | inhibition, % at 10 µM | actives 43% (n = 3,300);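 active means fluorescence ratio falls more than 5 SD below the full-stimulation control mean, in both duplicate runs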;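 further: integrated fluorescence ratio of peak minus minimum over baseline after agonist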
TRPC6 act confirm – mouse TRPC6 channel activators, confirmation, HEK293 cells, membrane potential dye, duplicate; shares compounds with TRPC6 inhibitor; HEK293-TRPC6 membrane potential dye fluorescence, FDSS; activation, % at 10 µM; actives 11% (n = 2,800); AID 488961, 2010;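 active means ratio signal rise beyond 5 SD above unstimulated control wells' mean, seen in both duplicate runs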;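 further: plate controls were buffer EC0 wells for no effect and acetylcholine ECmax response for full effect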
Starred values were filed as active, the others as inactive. Hits are enriched below; roughly 2.3% of the tested compounds scored in any of these assays.

`COc1ccc(C(=O)NC(=S)Nc2ccc(CN3CCCCC3)cc2)cc1Cl` gave TRPC6 act inactive, TRPC4 agonist inactive, TRPC4 block inactive, TRPC6 inhibitor inactive and TRPC4 potent inactive.
For [O-][n+]1c2ccccc2cc2ccccc21 the results were TRPC6 act inactive, TRPC4 agonist inactive, TRPC4 block inactive, TRPC6 inhibitor inactive and TRPC4 potent inactive.
For Cc1ccc(S(=O)(=O)N[C@H](C(=O)OCC(=O)N2N=C(c3ccc(Cl)cc3)CC2c2ccco2)C(C)C)cc1 (stereo not given in full) the results were TRPC6 act inactive, TRPC4 agonist inactive, TRPC4 block inactive, TRPC6 inhibitor inactive and TRPC4 potent inactive.
`CO/N=C/c1ccc(N2CCN(C(=O)c3ccc(F)cc3)CC2)c([N+](=O)[O-])c1` gave TRPC6 act inactive, TRPC4 agonist inactive, TRPC4 block inactive, TRPC6 inhibitor inactive and TRPC4 potent inactive.
For CC(=O)Nc1ccc(NC(=O)CSc2nc(N)c(NC(=O)c3ccco3)c(=O)[nH]2)cc1 the results were TRPC6 act inactive, TRPC4 agonist inactive, TRPC4 block inactive, TRPC6 inhibitor inactive and TRPC4 potent inactive.
CC(C)Nc1ccc(Nc2ccnc3cc4ccccc4cc23)cc1 was read as TRPC6 act inactive, TRPC4 agonist inactive, TRPC4 block inactive, TRPC6 inhibitor -6.2*, TRPC4 potent inactive, HEK293 MPD ctr-2 inactive, HEK293 MPD ctr 2-2 inactive, TRPC4/MOR mod inactive, TRPC4 ctr inh 2 54%*, TRPC6 inh conf inactive and TRPC6 act confirm inactive.
`COc1cc(NC(=O)c2cc([N+](=O)[O-])ccc2NC(=O)CN2CCN(c3ccccn3)CC2)cc(OC)c1` gave TRPC6 act inactive, TRPC4 agonist inactive, TRPC4 block inactive, TRPC6 inhibitor -5.9*, TRPC4 potent 10*, HEK293 MPD ctr-2 inactive, HEK293 MPD ctr 2-2 inactive, TRPC4/MOR mod inactive, TRPC4 ctr inh 2 40%*, TRPC6 inh conf inactive and TRPC6 act confirm inactive.
Screening COc1ccccc1CNC(=O)C1CCC(CNS(=O)(=O)c2ccc(C)cc2)CC1 (stereo not given) returned TRPC6 act inactive, TRPC4 agonist inactive, TRPC4 block inactive, TRPC6 inhibitor inactive and TRPC4 potent inactive.
`CC(C)c1ccc(C(N)=S)cc1` gave TRPC6 act inactive, TRPC4 agonist inactive, TRPC4 block inactive, TRPC6 inhibitor inactive and TRPC4 potent inactive.
For CN(C)C(C)(C)/C=C/C(O)(c1ccccc1)c1ccccc1 the results were TRPC6 act inactive, TRPC4 agonist inactive, TRPC4 block inactive, TRPC6 inhibitor -8*, TRPC4 potent inactive, TRPC4 sel inh 2 inactive, TRPC4 spec inactive, HEK293 MPD ctr 2-1 -7.0%*, HEK293 MPD ctr-1 0.3%*, TRPC6 inh conf 54%* and TRPC6 act confirm inactive.
Screening Clc1ccc(OCCCCCN2CCCC2)c(Br)c1 returned TRPC6 act inactive, TRPC4 agonist inactive, TRPC4 block inactive, TRPC6 inhibitor -5.1*, TRPC4 potent inactive, HEK293 MPD ctr-2 121%*, HEK293 MPD ctr 2-2 inactive, TRPC4/MOR mod 22%*, TRPC4 ctr inh 2 34%* and TRPC6 inh conf inactive.
For C#CCOCCOCCOCCNc1nc(N2CCN(C(=O)[C@H]([C@@H](C)CC)n3cc([C@@H](N)Cc4ccc(O)cc4)nn3)CC2)nc(N2CCN(C(=O)[C@H]([C@@H](C)CC)n3cc([C@@H](N)Cc4ccc(O)cc4)nn3)CC2)n1 the results were TRPC6 act inactive, TRPC4 agonist inactive, TRPC4 block inactive, TRPC6 inhibitor -6*, TRPC4 potent inactive, HEK293 MPD ctr-2 -102%*, HEK293 MPD ctr 2-2 inactive, TRPC4/MOR mod -28%*, TRPC4 ctr inh 2 inactive, TRPC6 inh conf inactive and TRPC6 act confirm inactive.
COc1cccc(C2=NCCc3cc4c(cc32)OCO4)c1OC was read as TRPC6 act inactive, TRPC4 agonist inactive, TRPC4 block inactive, TRPC6 inhibitor inactive and TRPC4 potent inactive.
`O=C(CNC1CCCC1)Nc1ccc(N2CCCCCC2)cc1` gave TRPC6 act inactive, TRPC4 agonist inactive, TRPC4 block inactive, TRPC6 inhibitor -5.3*, TRPC4 potent inactive, HEK293 MPD ctr-2 inactive, HEK293 MPD ctr 2-2 inactive, TRPC4/MOR mod -13%*, TRPC4 ctr inh 2 66%*, TRPC6 inh conf 66%* and TRPC6 act confirm inactive.
